Experimental findings from ChEMBL document CHEMBL4014306, “Pyrazolopyrimidines as Potent Stimulators for Transient Receptor Potential Canonical 3/6/7 Channels” (J Med Chem, 2017) are described below.

Molecules are shown by their SMILES. pEC50: −log10 of the molar value. Active and inactive are the calls of the source. No cut-off for these calls is given here.

What all share (type): cell-based
Experiment [1] concerns the target T1, Short transient receptor potential channel 3 (Rattus norvegicus) (UniProt Q9JMI9).
T1 sequence (whole entry): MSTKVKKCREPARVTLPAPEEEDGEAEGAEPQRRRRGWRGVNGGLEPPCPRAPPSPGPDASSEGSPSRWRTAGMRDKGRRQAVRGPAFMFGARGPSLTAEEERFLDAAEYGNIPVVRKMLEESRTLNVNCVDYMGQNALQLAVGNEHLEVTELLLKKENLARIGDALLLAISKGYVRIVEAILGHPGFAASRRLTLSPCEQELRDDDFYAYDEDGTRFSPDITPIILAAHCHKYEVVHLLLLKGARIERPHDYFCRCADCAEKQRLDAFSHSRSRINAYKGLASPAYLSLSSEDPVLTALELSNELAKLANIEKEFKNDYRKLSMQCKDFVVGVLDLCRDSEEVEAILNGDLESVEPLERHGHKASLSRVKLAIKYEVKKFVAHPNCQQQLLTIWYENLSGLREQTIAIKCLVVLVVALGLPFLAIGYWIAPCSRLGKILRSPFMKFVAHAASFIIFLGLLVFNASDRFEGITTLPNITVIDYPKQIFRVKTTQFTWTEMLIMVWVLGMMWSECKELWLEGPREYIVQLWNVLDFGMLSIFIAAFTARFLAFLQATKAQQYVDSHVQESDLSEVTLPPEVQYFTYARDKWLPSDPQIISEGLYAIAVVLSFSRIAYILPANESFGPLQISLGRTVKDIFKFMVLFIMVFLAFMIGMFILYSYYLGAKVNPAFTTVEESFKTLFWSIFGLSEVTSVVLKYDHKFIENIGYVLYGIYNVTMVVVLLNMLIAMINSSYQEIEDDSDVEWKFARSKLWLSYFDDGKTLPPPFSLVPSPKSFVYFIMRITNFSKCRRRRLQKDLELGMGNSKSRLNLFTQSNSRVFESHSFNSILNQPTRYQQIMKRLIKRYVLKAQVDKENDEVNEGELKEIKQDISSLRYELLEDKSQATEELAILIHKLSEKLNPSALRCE
As to the kind of experiment: Agonist activity at TRPC3 in rat primary glomerular mesangial cells assessed as increase in intracellular calcium level at 1 uM in presence of TRPC inhibitor […] by Fluo4-AM dye-based fluorescence assay. Put shortly:
(§1)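 Rat glomerular mesangial cells, isolated by graded sieving from male Sprague–Dawley rats, collagenase-digested, cultured in RPMI 1640 with 17% FBS. Grown overnight on coverslips, then loaded with 10 μM Fluo4-AM and 0.02% pluronic F-127 for 1 h at 37 °C in 1 mM Ca2+ saline, pH 7.4. Compound at 1 μM. Confocal imaging, ex 488/em 515 nm, read as F/F0. For the 2-APB condition, 30 μM 2-APB for 2 min beforehand and kept during compound application.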
A general note: A change in cytosolic calcium serves as a functional read-out for many receptors and channels.

Experiment [2] has as its target T1, Short transient receptor potential channel 3 (Rattus norvegicus). As to the kind of experiment: Agonist activity at TRPC3 in rat primary glomerular mesangial cells assessed as increase in intracellular calcium level at 1 uM by Fluo4-AM dye-based fluorescence assay. Put shortly: as §1
The target in experiment [3] is T2, Short transient receptor potential channel 6 (Mus musculus) (UniProt Q61143).
T2 sequence (whole entry): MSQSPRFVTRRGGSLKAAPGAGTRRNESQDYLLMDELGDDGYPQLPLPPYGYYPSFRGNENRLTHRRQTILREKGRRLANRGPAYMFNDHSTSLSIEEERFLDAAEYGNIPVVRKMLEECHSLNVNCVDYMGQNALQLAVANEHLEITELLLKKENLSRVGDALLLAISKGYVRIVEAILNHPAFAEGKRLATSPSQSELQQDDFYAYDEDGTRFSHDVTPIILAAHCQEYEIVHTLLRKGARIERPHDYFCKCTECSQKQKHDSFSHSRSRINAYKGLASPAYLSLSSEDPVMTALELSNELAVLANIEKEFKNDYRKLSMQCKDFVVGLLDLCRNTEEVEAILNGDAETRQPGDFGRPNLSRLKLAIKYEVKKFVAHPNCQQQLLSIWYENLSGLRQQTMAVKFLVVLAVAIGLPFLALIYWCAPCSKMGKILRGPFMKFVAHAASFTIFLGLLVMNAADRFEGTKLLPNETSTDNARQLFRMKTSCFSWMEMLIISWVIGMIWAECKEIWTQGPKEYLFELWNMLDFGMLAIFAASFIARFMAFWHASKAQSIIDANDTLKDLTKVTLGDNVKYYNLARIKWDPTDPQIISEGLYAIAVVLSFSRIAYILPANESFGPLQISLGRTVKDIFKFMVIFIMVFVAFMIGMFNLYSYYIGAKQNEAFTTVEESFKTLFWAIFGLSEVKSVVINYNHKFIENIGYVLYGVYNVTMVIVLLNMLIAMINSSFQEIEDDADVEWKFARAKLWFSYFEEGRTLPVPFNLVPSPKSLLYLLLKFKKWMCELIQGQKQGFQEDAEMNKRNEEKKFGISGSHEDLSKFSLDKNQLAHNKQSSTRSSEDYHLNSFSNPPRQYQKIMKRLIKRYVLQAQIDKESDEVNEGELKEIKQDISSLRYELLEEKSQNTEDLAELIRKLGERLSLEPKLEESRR
Kind of experiment: (§2) Agonist activity at mouse TRPC6 expressed in HEK293 cells co-expressing Gq11-PLCbeta fused M5 receptor assessed as increase in intracellular calcium level by Fluo-4-AM dye-based fluorescence assay. Put shortly:
(§3)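 Stable HEK293 line coexpressing mouse TRPC6 and M5 receptor, held under G418 and hygromycin B. Cells are loaded with Fluo4-AM or Fluo8-AM in 2 mM Ca2+ extracellular solution at pH 7.4 with 2 mM probenecid, and read at 32 °C as ΔF/F0.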

Experiment [4] addresses T3, Short transient receptor potential channel 6 (Mus musculus, UniProt Q61143).
T3 sequence (Q61143 whole entry): T2 sequence (whole entry)
Described as §2. A digest of the protocol:
as §3

As for `Cc1nn2c(O)cc(C3CCN(C(=O)OCc4ccccc4)CC3)nc2c1-c1ccc(F)cc1`, the result in experiment [1] was inactive. The result in experiment [2] was Active.

In the case of `CCOC(=O)N1CCC(c2cc(O)n3nc(C)c(-c4ccc(F)cc4)c3n2)CC1`, in experiment [3], the Activity entry was “Dose-dependent effect”. Further, the pEC50 in experiment [4] was 5.14.

As usually defined, the pEC50 is the EC50 on a negative log10 scale, so that one unit is a factor of ten.
